# Laboratory results from ChEMBL document CHEMBL3272070, “Cycloalkanoindoles. 1. Syntheses and antiinflammatory actions of some acidic tetrahydrocarbazoles, cyclopentindoles, and cycloheptindoles” (J Med Chem, 1976).
# Calls of active or inactive are those of the source. The calls are words filed in the database; no cut-off is given here.
# Assays:
# [1] = tested on: Rattus norvegicus; test: Chronic antiinflammatory activity against adjuvant-induced arthritis in rat assessed as decrease in volume of paw at 25 mg/kg, po administered for 9 days starting 14 days after adjuvant injection and continued until day 22 by therapeutic test; format: functional, organism-based; design: dose 25 mg/kg
# Outline: (§1)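 Adjuvant arthritis was induced in groups of six rats by injecting Mycobacterium butyricum in mineral oil into the left hind foot pad. Oral dosing ran from day 14 to day 22 (nine doses). Injected-paw volume was measured by mercury displacement, and a decrease of ≥0.5 ml counted as a therapeutic effect. ED50 was derived by probit analysis of responder counts. The maximum screening dose was 100 mg/kg.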
# [2] = tested on: Rattus norvegicus; test: Chronic antiinflammatory activity against adjuvant-induced arthritis in po dosed rat assessed as decrease in volume of paw administered for 9 days starting 14 days after adjuvant injection and continued until day 22 by therapeutic test; format: functional; outline: as §1
# [3] = tested on: Rattus norvegicus; test: Acute antiinflammatory activity in po dosed rat assessed as inhibition of carrageenan-induced paw edema; format: functional
# [4] = tested on: Rattus norvegicus; test: Ulcerogenicity in po dosed 24-hrs starved Charles-River rat assessed as lesions on stomach administered as single dose measured after 18 hrs; format: toxicity, organism-based; conditions: in vivo
# Outline: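 Male Charles River rats were starved 24 h and given a single oral dose. After 18 h they were killed by ether inhalation and their stomachs examined for lesions (erosion or ulcer). UD50, the dose producing lesions in 50% of rats, was derived by probit analysis.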
# [5] = organism: Rattus norvegicus; test: Ratio of ED50 for ulcerogenicity in 24-hrs starved Charles-River rat to ED50 for chronic antiinflammatory activity against adjuvant-induced arthritis in rat
# Outline: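 Ratio of ulcerogenic UD50 to therapeutic ED50. UD50: single oral dose in 24 h-starved male Charles River rats, stomach lesions scored at 18 h. Therapeutic ED50: adjuvant-arthritic rats dosed orally days 14–22, with a ≥0.5 ml decrease in paw volume as the response. Both values were derived by probit analysis.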
# [6] = tested on: Rattus norvegicus; test: Chronic antiinflammatory activity against adjuvant-induced arthritis in rat assessed as decrease in volume of paw at 10 mg/kg, po administered for 9 days starting 14 days after adjuvant injection and continued until day 22 by therapeutic test; format: functional, organism-based; design: dose 10 mg/kg; outline: as §1
# [7] = tested on: Rattus norvegicus; test: Chronic antiinflammatory activity against adjuvant-induced arthritis in rat assessed as decrease in volume of paw at 100 mg/kg, po administered for 9 days starting 14 days after adjuvant injection and continued until day 22 by therapeutic test; format: functional, organism-based; design: dose 100 mg/kg; outline: as §1
# [8] = tested on: Rattus norvegicus; test: Ratio of ED50 for acute antiinflammatory activity against carrageenan-induced paw edema in rat to ED50 for chronic antiinflammatory activity against adjuvant-induced arthritis in rat
smiles,measurement,setting,value
CC1(CC(=O)O)CCc2c1[nH]c1ccccc21 (stereo not drawn),Activity,[1],inactive
CCCC1(CC(=O)O)OCCc2c1[nH]c1ccccc21 (stereo not drawn) [PRODOLIC ACID],ED50,[2],9 mg/kg
same,ED50,[3],89.9 mg/kg
same,ED50,[4],678 mg/kg
same,Ratio ED50,[5],75
CCCCC1C(=O)N(c2ccccc2)N(c2ccccc2)C1=O [PHENYLBUTAZONE],ED50,[2],5.4 mg/kg
same,ED50,[4],100 mg/kg
CCc1cccc2c3c([nH]c12)C(CC)(CC(=O)O)CCCC3 (stereo not drawn),ED50,[2],> 50 mg/kg
CCCCc1cccc2c3c([nH]c12)C(CC)(CC(=O)O)CCC3 (stereo not drawn),ED50,[2],4.2 mg/kg
CCC1(CC(=O)O)CCc2c1[nH]c1ccccc21 (stereo not drawn),ED50,[2],100 mg/kg
CCc1cccc2c3c([nH]c12)C(C)(CC(=O)O)CC3 (stereo not drawn),ED50,[2],> 50 mg/kg
CCC1(CC(=O)O)CCCc2c1[nH]c1ccccc21 (stereo not drawn),ED50,[2],3.3 mg/kg
COc1ccc2c(c1)c(CC(=O)O)c(C)n2C(=O)c1ccc(Cl)cc1 [INDOMETHACIN],ED50,[2],0.2 mg/kg
CCc1cccc2c3c([nH]c12)C(C)(CC(=O)O)CCCC3 (stereo not drawn),Activity,[6],inactive
CC1(CC(=O)O)CCCc2c1[nH]c1ccccc21 (stereo not drawn),Activity,[7],inactive
COc1ccc2cc([C@H](C)C(=O)O)ccc2c1 [NAPROXEN],ED50,[2],2.1 mg/kg
same,ED50,[4],28 mg/kg
same,Ratio ED50,[5],13
CCc1cccc2c3c([nH]c12)C(CC)(CC(=O)O)CCC3 (stereo not drawn),ED50,[2],1.9 mg/kg
O=C(O)CC1CCCc2c1[nH]c1ccccc21 (stereo not drawn),Activity,[7],inactive
O=C(O)C1CCc2c([nH]c3ccc(Cl)cc23)C1 (stereo not drawn),ED50,[2],21.3 mg/kg
same,ED50,[3],10.2 mg/kg
CCC1(CC(=O)O)CCCc2c1[nH]c1c(C(C)C)cccc21 (stereo not drawn),ED50,[2],5.4 mg/kg
CCC1(CC(=O)O)CCCc2c1[nH]c1ccc(OC)cc21 (stereo not drawn),Activity,[1],inactive
CCCc1cccc2c3c([nH]c12)C(CC)(CC(=O)O)CCC3 (stereo not drawn),ED50,[2],1.1 mg/kg
same,ED50,[3],10.5 mg/kg
same,ED50,[4],24 mg/kg
same,Ratio ED50,[5],24
same,Ratio,[8],10
CCc1cccc2c3c([nH]c12)C(CC)(CC(=O)O)OCC3 (stereo not drawn) [ETODOLAC],ED50,[2],0.7 mg/kg
same,ED50,[3],10.2 mg/kg
same,ED50,[4],60 mg/kg
same,Ratio ED50,[5],85
CCc1cccc2c3c([nH]c12)C(CC)(CC(=O)O)CC3 (stereo not drawn),ED50,[2],6.2 mg/kg
COc1ccc2[nH]c3c(c2c1)CCC(C(=O)O)C3 (stereo not drawn),ED50,[2],20 mg/kg
same,ED50,[3],12.7 mg/kg
O=C(O)C1CCc2c([nH]c3ccccc23)C1 (stereo not drawn),Activity,[7],inactive
CCCC1(CC(=O)O)CCCc2c1[nH]c1ccccc21 (stereo not drawn),ED50,[2],20 mg/kg
